Results from different studies.
Each line is one published result; the experiments were not run side by side.
Cell line: MV4-11
Effect on: cell growth or viability

CC(C)[C@H](N)C(=O)N1CCC[C@H]1B(O)O
IC50 (ATP luminescence; 5 days): 130 nM

NNCCc1ccccc1
EC50 (resazurin; 96 h): > 2000 nM

COc1cc(-c2ncn(/C=C\C(=O)OC(C)C)n2)cc(C(F)(F)F)c1
IC50 (72 h): 28 nM

c1cncc(Nc2nccc(NC3CCCCC3)n2)c1
EC50 (ATP luminescence; 72 h): > 7000 nM

N[C@H]1CC[C@H](N[C@@H]2C[C@H]2c2ccccc2)CC1
EC50 (resazurin; 96 h): 0.1 nM

CC(C)C[C@H](NC(=O)[C@H](Cc1ccccc1)NC(=O)c1cnccn1)B(O)O
IC50 (ATP luminescence): 3.9 nM

Cn1cc(-c2cc(N3CCCCS3(=O)=O)ccc2Oc2ccc(F)cc2F)c2c(F)c[nH]c2c1=O
GI50 (CCK-8; 72 h): 3.5 nM

c1cc(Nc2nccc(NC3CCCCC3)n2)cc(-c2cnccn2)c1
EC50 (ATP luminescence; 72 h): 53 nM

N[C@@H](CC(=O)N1CCN(C(c2ccc(F)cc2)c2ccc(F)cc2)CC1)C(=O)N1Cc2ccccc2C1
IC50 (ATP luminescence; 24 h): 1480 nM

Nc1nc(Nc2ccc3c(c2)CC[C@@H](N2CCCC2)CC3)nn1-c1cc2c(nn1)-c1ccccc1CCC2
IC50 (trypan blue; 72 h): 247 nM

CC(C)Nc1ccnc(Nc2ccc(-c3ccccc3)cc2)n1
EC50 (ATP luminescence; 72 h): 11900 nM

COc1ccc(-c2c(-c3ccc(C#N)c(F)c3)nc(N3CCC(N)CC3)n(C)c2=O)cc1F
EC50 (resazurin; 96 h): 2.9 nM

c1cc(Nc2nccc(NC3CCCCC3)n2)cc(-n2ccnc2)c1
EC50 (ATP luminescence; 72 h): 58 nM

C/C(=N\NC(=O)c1cccc(S(=O)(=O)N2CCN(C)CC2)c1)c1cc(Cl)ccc1O
EC50 (resazurin; 96 h): 886 nM

CC(C)Nc1ccnc(Nc2cccc(-c3ccccn3)c2)n1
EC50 (ATP luminescence; 72 h): 4820 nM

Cc1ncsc1-c1ccc(CNC(=O)[C@@H]2C[C@H](O)CN2C(=O)[C@@H](NC(=O)C2(F)CC2)C(C)(C)C)c(OCCc2ccc(CN3CCN(c4cc(-c5ccccc5O)nnc4N)CC3)cc2)c1
IC50 (ATP luminescence; 7 days): 1700 nM
